# MT1-MMP act inh: MT1-MMP (human) activation inhibition; P50281; HT1080 RFP-PRO-GFP cells, GFP/RFP ratio fluorescence, overnight; percent of plate control window, DMSO zero; GFP/RFP ratio change, % at 20 µM; 0.061% of 360,000 active;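 active = GFP/RFP ratio change of at least 30% with cell ATP level not reduced by more than half and red fluorescence within 50% of control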
#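 system = RFP-PRO-GFP reporter HT1080 cells | dosing = 20 µM single dose, 1% DMSO | timing = overnight cell settling, then overnight compound exposure, 37 °C, 5% CO2 | read-out basis = GFP/RFP fluorescence ratio | controls = DMSO and RFP-L50D-GFP cell wells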
# SKN-1 block: C. elegans SKN-1 inhibition; C. elegans VP596 Pgst-4::GFP/RFP ratio, acrylamide-induced, 24 h; inhibition, % at 21.8 µM; 0.49% of 360,000 active; AID 624304;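 active = interference check ratio from 0.5 to 1.5 plus GFP to RFP signal ratio inhibition reaching or exceeding a fixed threshold, cut at about 30% in these data, passing the limit was not always enough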
# Cneo AK release: causes C. neoformans cell lysis | adenylate kinase release luminescence, 4 h; normalised: neutral wells 0, clomiphene wells 100 | AID 651654 | lysis activity, % at 15 µM | 0.2% of 360,000 active;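 active = mean lysis activity across replicates of at least 80%, whatever share of replicates individually reach that level; inactive = mean lysis activity below 80%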
#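 Schedule: static 4 h at 37 °C with compound, 1 h detection; system: C. neoformans cells; benchmarks: Clomiphene as positive control; buffer or medium: fresh YPD medium; measure: luminescence rise reflecting yeast cell lysis; measured by: luminescent adenylate kinase detection reagent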
# iPSC survival up: increases survival of single human iPS cells; hiPSC single-cell survival, ATPlite luminescence; 100% = ROCK inhibitor wells, 0% = DMSO; survival enhancement, % at 20 µM; 0.044% of 360,000 active; in the data active = survival enhancement above about 18%;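 also: cells exposed to compounds for 16 hours before the ATP read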
# rRNA inh HTS: inhibitors of bacterial rRNA selective over humanized ribosomes. E. coli WT GFP vs humanized-ribosome RFP mutants, fluorescence, 24 h; stronger effect = lower value; DMSO median 0, no signal -100. GFP signal change (wild-type ribosome), % (concentration not given with the values). 1.6% of 350,000 active;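 active = significant combined selectivity score with lowered wild-type GFP, culture density cut under 30%, mutant RFP and density less affected; inactive = any of these conditions unmet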
# DAGLB inhibitor: blocks human DAGLB lipase activity; inhibition, % at 5.17 µM; 0.059% of 340,000 active; HEK293T DAGLB membrane lysate, EnzChek fluorogenic substrate; Q8NCG7; in the data active = inhibition above about 34%;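 also: 0% = enzyme with vehicle and 100% = wells lacking enzyme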
# Target sequence (Q8NCG7 whole entry, looked up): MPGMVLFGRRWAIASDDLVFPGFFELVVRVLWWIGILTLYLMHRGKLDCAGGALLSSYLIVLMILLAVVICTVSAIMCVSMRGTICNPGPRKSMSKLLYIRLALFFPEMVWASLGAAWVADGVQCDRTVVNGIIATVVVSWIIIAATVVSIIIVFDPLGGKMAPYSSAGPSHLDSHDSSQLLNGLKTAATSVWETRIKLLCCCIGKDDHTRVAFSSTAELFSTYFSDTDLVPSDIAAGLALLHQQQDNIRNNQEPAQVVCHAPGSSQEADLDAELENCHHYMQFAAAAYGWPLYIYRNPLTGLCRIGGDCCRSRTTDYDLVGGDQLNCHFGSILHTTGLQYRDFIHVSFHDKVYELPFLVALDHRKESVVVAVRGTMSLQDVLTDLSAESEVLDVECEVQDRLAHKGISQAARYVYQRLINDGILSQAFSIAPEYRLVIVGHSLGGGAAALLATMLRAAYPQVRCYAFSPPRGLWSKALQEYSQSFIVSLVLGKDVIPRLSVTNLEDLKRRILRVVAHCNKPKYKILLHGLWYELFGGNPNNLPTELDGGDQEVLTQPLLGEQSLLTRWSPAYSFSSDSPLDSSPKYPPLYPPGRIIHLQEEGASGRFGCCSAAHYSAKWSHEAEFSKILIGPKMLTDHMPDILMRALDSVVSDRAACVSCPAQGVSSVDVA
# Numbers without * were called inactive; nt = no result given. Sampled rows, rich in hits. Any-hit rate of the full collection: about 1.8%.
SMILES,MT1-MMP act inh,SKN-1 block,Cneo AK release,iPSC survival up,rRNA inh HTS,DAGLB inhibitor
COc1c(OC(C)=O)ccc(/C=C/c2ccc3cccc(OC)c3n2)c1[N+](=O)[O-],7,-1,nt,1,nt,5
Cc1cc(C(=O)Nc2cccc3c2O[C@@H](CN(C)S(=O)(=O)c2ccccc2)[C@@H](C)CN([C@@H](C)CO)C3=O)n(C)n1,nt,nt,104*,nt,0,nt
C[C@@H]1CCCCO[C@@H](CN(C)S(=O)(=O)c2cccs2)[C@H](C)CN([C@@H](C)CO)C(=O)c2cc(NC(=O)Nc3ccccc3)ccc2O1,nt,nt,-6,nt,-3,nt
S=C(Nc1ccccc1)Nc1nc2ccccc2n1CCOc1ccccc1,9,41*,2,1,nt,0
CN(C)C(=O)C[C@H]1CC[C@@H]2[C@H](COC[C@@H](O)CN2C(=O)C2CC2)O1,nt,nt,-5,nt,4,nt
C[C@@H]1CN([C@@H](C)CO)C(=O)c2cccc(NS(=O)(=O)c3ccc(F)cc3)c2O[C@H]1CN(C)S(=O)(=O)c1ccc(Cl)cc1,nt,nt,110*,nt,2,nt
COC(=O)c1c(NC(C)=O)sc(Cc2ccccc2)c1C,0,-6,0,-2,nt,-1
CC(=O)c1ccc(NC(=S)NC(C)c2ccc(Cl)cc2Cl)cc1 (stereo not drawn),6,-18,1,-1,-49*,1
O=C(OCn1ncc(Br)c(Br)c1=O)c1ccccc1Cl,-7,-18,-4,35*,-20*,1
C[C@H](CO)N1C[C@H](C)[C@@H](CN(C)Cc2ccc(C(=O)O)cc2)OCCCC[C@H](C)Oc2ccc(NC(=O)C3CCCCC3)cc2C1=O,nt,nt,3,nt,0,nt
NC(=S)N/N=C\c1ccccc1OCc1ccccc1,-5,8,18,-1,-26*,-1
COc1ccc(N2CCN(C(=O)CCc3c[nH]c4ccccc34)CC2)cc1,0,0,nt,1,-13,1
CCCOc1ccc(C(=O)Nc2ccc(Cl)cn2)cc1,1,41*,-18,-3,nt,-7
COc1cccc(OC)c1C(=O)Nc1ccc2c(c1)Cc1ccccc1-2,-3,3,nt,0,-23*,-2
c1coc(-c2nc3ccccc3nc2-c2ccco2)c1,27,7,-4,0,-28*,5
Cc1noc(NS(=O)(=O)c2ccc(N/C=C\C(=O)c3cccc4ccccc34)cc2)c1C,10,-4,-2,-1,-21*,11
COCCOC(=O)N1C(=O)[C@@]2(c3ccccc31)[C@H](c1ccccc1OCCO)N1[C@H](c3ccccc3)[C@H](c3ccccc3)OC(=O)[C@H]1[C@@H]2C(=O)N1CCN(c2ncccn2)CC1,nt,nt,2,nt,nt,nt
CCCCCCCNC(=O)c1ccc(N2CCC3(CC2)OCCO3)c([N+](=O)[O-])c1,-2,-8,nt,-1,-26*,5
O=C(Nc1ccccc1O)c1ccc(C(=O)c2ccccc2)o1,1,4,-1,0,1,-3
CCC(=O)Nc1ccc2c(c1)C(=O)N(C)C[C@@H](OC)[C@@H](C)CN(CC1CCOCC1)[C@H](C)CO2,nt,nt,1,nt,2,nt
c1coc(-c2nn3c(-c4ccco4)nnc3s2)c1,2,-6,-1,3,nt,1
CSc1ccc(Cl)c(C(=O)OCC(=O)NCc2ccco2)c1,-3,1,0,1,nt,-4
O=C(C[C@H]1C/C=C\C[C@@H](Cc2ccc(F)cc2)C(=O)OC[C@H]2CCCN2C1=O)N[C@@H](CO)Cc1ccccc1,5,-6,0,0,-5,0
O=C(O)COc1ccc(/C=C2\SC(=Nc3ccccc3)N(c3ccccc3)C2=O)cc1,-2,9,nt,2,5,4
O=C(O)CN1C(=O)C2C3CC(C2C1=O)C1C(c2ccc(Cl)cc2)c2sc(=O)[nH]c2SC31 (stereo not drawn),-4,2,nt,-4,0,1
SMILES,MT1-MMP act inh,SKN-1 block,Cneo AK release,iPSC survival up,rRNA inh HTS,DAGLB inhibitor
C[C@H](CO)N1C[C@H](C)[C@@H](CN(C)C(=O)C2CCCCC2)Oc2ncc(/C=C/c3ccccc3)cc2C1=O,nt,nt,47,nt,-7,nt
COc1ccc(NS(=O)(=O)c2cc(NC(=O)c3ccc(=O)[nH]n3)ccc2N2CCOCC2)cc1,-4,4,1,0,-27*,2
CO[C@H]1CN(C)C(=O)c2ccc(NC(=O)C3CC3)cc2OC[C@H](C)N(C(=O)c2cnccn2)C[C@@H]1C,nt,nt,-5,nt,2,nt
C[C@@H]1CCCCO[C@@H](CN(C)S(=O)(=O)c2ccccc2)[C@H](C)CN([C@@H](C)CO)C(=O)c2cc(NC(=O)Nc3ccc(F)cc3)ccc2O1,nt,nt,105*,nt,-3,nt
CC(C)Cn1c(N)c(C(=O)CSc2nnnn2C)c(=O)n(C)c1=O,4,43*,1,-2,nt,1
CCC(=O)Nc1ccc2c(c1)OC[C@H](C)N(C(=O)c1ccc(F)cc1)C[C@H](C)[C@@H](OC)CN(C)C2=O,nt,nt,nt,nt,3,nt
C[C@@H]1CN([C@@H](C)CO)C(=O)c2cc(NS(=O)(=O)c3ccc(Cl)cc3)ccc2O[C@@H]1CN(C)C(=O)Nc1ccc(C(F)(F)F)cc1,nt,nt,nt,nt,2,nt
COc1cccc(/C=C2\SC(=S)N(C(C(=O)O)c3ccccc3)C2=O)c1OC (stereo not drawn),-1,0,4,-1,-34*,8
C=CCNC(=S)N/N=C/c1ccc(C)cc1C,7,-4,nt,0,-17*,-3
COc1ccc(S(=O)(=O)N(C)C[C@@H]2Oc3ccc(NC(=O)Nc4c(C)noc4C)cc3C(=O)N([C@@H](C)CO)C[C@@H]2C)cc1,nt,nt,2,nt,-2,nt
O=C(C1CCCN(S(=O)(=O)c2cccc3nonc23)C1)N1CCN(c2ccccc2)CC1 (stereo not drawn),3,6,0,1,-29*,3
COC(=O)c1[nH]c2cc(OC)c(OC)cc2c1/C=N/Nc1ccccc1,6,5,nt,-1,-19*,7
CC(=O)c1sc(Nc2ccccc2)nc1C,4,15,3,0,0,nt
C[C@@H]1CN([C@@H](C)CO)C(=O)Cc2cc(NS(=O)(=O)c3ccccc3)ccc2O[C@@H]1CN(C)Cc1ccc(Cl)c(Cl)c1,nt,nt,85*,nt,-4,nt
COc1ccc(NC(=O)N(C)C[C@H]2Oc3ncc(C#C[C@@H](C)O)cc3C(=O)N([C@@H](C)CO)C[C@@H]2C)cc1,nt,nt,-6,nt,5,nt
COC(=O)c1cccc(NC(=O)c2ccc(OC)c(Cl)c2)c1,4,-8,3,0,-30*,-4
O=C(Cc1ccccc1)N[C@@H]1CC[C@@H](CC(=O)N2CCOCC2)O[C@@H]1CO,nt,nt,13,nt,2,nt
N#CC(c1ccc(Cl)cc1)c1ccc2c(C(F)(F)F)cc(C(F)(F)F)nc2n1 (stereo not drawn),-17,37*,nt,-5,nt,31

# Screening data deposited in PubChem BioAssay by several laboratories.
